Experimental data from ChEMBL document CHEMBL5058577, “EUbOPEN Chemogenomics Library 2 (Multiplex)” (2022).

System: U2OS
Experiment: Multiplex assay against U2OS
Format: toxicity, cell-based
Details: human
Method in brief: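 Live cells carried four stains from seeding: Hoechst33342, BioTracker Green Microtubule Cytoskeleton Dye, MitoTracker Red and Annexin V Alexa Fluor 680. They were imaged on a CQ1 microscope at 37°C and 5% CO2 after compound addition. Using CellPathfinder machine-learning gating, cells were split into Hoechst high-intensity objects or normal cells, normal cells into healthy, pyknosed or fragmented nuclei, and pyknosed cells into mitotic or apoptotic; tubulin, mitochondrial-mass and membrane-permeability phenotypes are per cents of healthy-nucleus cells.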

[1] = 12 h, 1 µM, compound concentration 1 uM, replicate 1
[2] = 12 h, 1 µM, compound concentration 1 uM, replicate 2
[3] = 12 h, 10 µM, compound concentration 10 uM, replicate 1
[4] = 12 h, 10 µM, compound concentration 10 uM, replicate 2
[5] = 24 h, 1 µM, compound concentration 1 uM, replicate 1
[6] = 24 h, 1 µM, compound concentration 1 uM, replicate 2
[7] = 24 h, 10 µM, compound concentration 10 uM, replicate 1
[8] = 24 h, 10 µM, compound concentration 10 uM, replicate 2
[9] = 48 h, 1 µM, compound concentration 1 uM, replicate 1
[10] = 48 h, 1 µM, compound concentration 1 uM, replicate 2
[11] = 48 h, 10 µM, compound concentration 10 uM, replicate 1
[12] = 48 h, 10 µM, compound concentration 10 uM, replicate 2

CC(/C=C1\SC(=S)N(CCCC(=O)Nc2ccc(C(=O)O)c(O)c2)C1=O)=C\c1ccccc1
Population Apoptotic (%) [1]: 94%
Population Fragmented Nuclei (%) [1]: 26%
Population Healthy Nuclei (%) [1]: 64%
Population Hoechst High Intensity Objects (%) [1]: 3%
Population Membrane Permeable-Phenotype (%) [1]: 4%
Population Mitochondria Different-Phenotype (%) [1]: 1%
Population Mitotic Cells (%) [1]: 5%
Population Normal (%) [1]: 96%
Population Pyknosed Nuclei (%) [1]: 8%
Population Tubulin-Different-Phenotype (%) [1]: 3%
Total Cell Count [1]: 205
Population Apoptotic (%) [2]: 100%
Population Fragmented Nuclei (%) [2]: 12%
Population Healthy Nuclei (%) [2]: 80%
Population Hoechst High Intensity Objects (%) [2]: 4%
Population Membrane Permeable-Phenotype (%) [2]: 3%
Population Mitochondria Different-Phenotype (%) [2]: 2%
Population Mitotic Cells (%) [2]: 0%
Population Normal (%) [2]: 95%
Population Pyknosed Nuclei (%) [2]: 7%
Population Tubulin-Different-Phenotype (%) [2]: 0%
Total Cell Count [2]: 133
Population Apoptotic (%) [3]: 91%
Population Fragmented Nuclei (%) [3]: 28%
Population Healthy Nuclei (%) [3]: 61%
Population Hoechst High Intensity Objects (%) [3]: 3%
Population Membrane Permeable-Phenotype (%) [3]: 12%
Population Mitochondria Different-Phenotype (%) [3]: 2%
Population Mitotic Cells (%) [3]: 8%
Population Normal (%) [3]: 96%
Population Pyknosed Nuclei (%) [3]: 9%
Population Tubulin-Different-Phenotype (%) [3]: 4%
Total Cell Count [3]: 241
Population Apoptotic (%) [4]: 72%
Population Fragmented Nuclei (%) [4]: 16%
Population Healthy Nuclei (%) [4]: 72%
Population Hoechst High Intensity Objects (%) [4]: 0%
Population Membrane Permeable-Phenotype (%) [4]: 4%
Population Mitochondria Different-Phenotype (%) [4]: 1%
Population Mitotic Cells (%) [4]: 27%
Population Normal (%) [4]: 100%
Population Pyknosed Nuclei (%) [4]: 10%
Population Tubulin-Different-Phenotype (%) [4]: 5%
Total Cell Count [4]: 101
Population Apoptotic (%) [5]: 83%
Population Fragmented Nuclei (%) [5]: 25%
Population Healthy Nuclei (%) [5]: 64%
Population Hoechst High Intensity Objects (%) [5]: 3%
Population Membrane Permeable-Phenotype (%) [5]: 4%
Population Mitochondria Different-Phenotype (%) [5]: 1%
Population Mitotic Cells (%) [5]: 16%
Population Normal (%) [5]: 96%
Population Pyknosed Nuclei (%) [5]: 10%
Population Tubulin-Different-Phenotype (%) [5]: 1%
Total Cell Count [5]: 247
Population Apoptotic (%) [6]: 94%
Population Fragmented Nuclei (%) [6]: 9%
Population Healthy Nuclei (%) [6]: 79%
Population Hoechst High Intensity Objects (%) [6]: 1%
Population Membrane Permeable-Phenotype (%) [6]: 10%
Population Mitotic Cells (%) [6]: 5%
Population Normal (%) [6]: 98%
Total Cell Count [6]: 177
Population Apoptotic (%) [7]: 88%
Population Fragmented Nuclei (%) [7]: 26%
Population Healthy Nuclei (%) [7]: 64%
Population Hoechst High Intensity Objects (%) [7]: 2%
Population Membrane Permeable-Phenotype (%) [7]: 7%
Population Mitochondria Different-Phenotype (%) [7]: 3%
Population Mitotic Cells (%) [7]: 11%
Population Normal (%) [7]: 97%
Population Pyknosed Nuclei (%) [7]: 8%
Population Tubulin-Different-Phenotype (%) [7]: 3%
Total Cell Count [7]: 298
Population Apoptotic (%) [8]: 53%
Population Fragmented Nuclei (%) [8]: 16%
Population Healthy Nuclei (%) [8]: 72%
Population Hoechst High Intensity Objects (%) [8]: 0%
Population Mitochondria Different-Phenotype (%) [8]: 6%
Population Mitotic Cells (%) [8]: 46%
Population Normal (%) [8]: 100%
Population Pyknosed Nuclei (%) [8]: 11%
Population Tubulin-Different-Phenotype (%) [8]: 6%
Total Cell Count [8]: 111
Population Apoptotic (%) [9]: 93%
Population Fragmented Nuclei (%) [9]: 16%
Population Healthy Nuclei (%) [9]: 74%
Population Hoechst High Intensity Objects (%) [9]: 2%
Population Membrane Permeable-Phenotype (%) [9]: 5%
Population Mitochondria Different-Phenotype (%) [9]: 1%
Population Mitotic Cells (%) [9]: 6%
Population Normal (%) [9]: 97%
Population Pyknosed Nuclei (%) [9]: 8%
Population Tubulin-Different-Phenotype (%) [9]: 1%
Total Cell Count [9]: 368
Population Apoptotic (%) [10]: 78%
Population Fragmented Nuclei (%) [10]: 11%
Population Healthy Nuclei (%) [10]: 79%
Population Hoechst High Intensity Objects (%) [10]: 3%
Population Membrane Permeable-Phenotype (%) [10]: 4%
Population Mitochondria Different-Phenotype (%) [10]: 3%
Population Mitotic Cells (%) [10]: 21%
Population Normal (%) [10]: 96%
Population Pyknosed Nuclei (%) [10]: 9%
Population Tubulin-Different-Phenotype (%) [10]: 2%
Total Cell Count [10]: 253
Population Apoptotic (%) [11]: 97%
Population Fragmented Nuclei (%) [11]: 19%
Population Healthy Nuclei (%) [11]: 68%
Population Hoechst High Intensity Objects (%) [11]: 2%
Population Membrane Permeable-Phenotype (%) [11]: 6%
Population Mitochondria Different-Phenotype (%) [11]: 2%
Population Mitotic Cells (%) [11]: 2%
Population Normal (%) [11]: 97%
Population Pyknosed Nuclei (%) [11]: 12%
Population Tubulin-Different-Phenotype (%) [11]: 4%
Total Cell Count [11]: 396
Population Apoptotic (%) [12]: 82%
Population Fragmented Nuclei (%) [12]: 16%
Population Healthy Nuclei (%) [12]: 73%
Population Hoechst High Intensity Objects (%) [12]: 1%
Population Membrane Permeable-Phenotype (%) [12]: 4%
Population Mitochondria Different-Phenotype (%) [12]: 1%
Population Mitotic Cells (%) [12]: 17%
Population Normal (%) [12]: 98%
Population Pyknosed Nuclei (%) [12]: 10%
Population Tubulin-Different-Phenotype (%) [12]: 0%
Total Cell Count [12]: 170
